For assay [1], the species on record is Rattus norvegicus. Description: Inhibition of rat CAM2 at 10 uM by liquid scintillation counting in presence of [33gammaP]ATP. In short, it runs like this:
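CaM kinase II from rat brain; [γ33-P]ATP plus autocamtide-2 (5 µM); staurosporine reference; labelled autocamtide-2 counted by liquid scintillation; compounds at 10 µM.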

Assay [2] addresses Epidermal growth factor receptor (Homo sapiens) (UniProt P00533). Put plainly: Inhibition of EGFR in human A431 at 10 uM by liquid scintillation counting in presence of [33gammaP]ATP. In short, it runs like this: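 EGFR kinase from A-431 cells; substrate [γ33-P]ATP plus poly GAT (0.48 mg/mL); PD 153035 reference; product measured by liquid scintillation; compounds at 10 µM.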

Assay [3] deals with Insulin receptor (Homo sapiens) (UniProt P06213). Put plainly: Inhibition of human recombinant IR at 10 uM by liquid scintillation counting in presence of [33gammaP]ATP. In short, it runs like this:
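Human recombinant insulin receptor kinase; [γ33-P]ATP plus poly GT (0.03 mg/mL); staurosporine reference; liquid scintillation detection; 10 µM compound.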

The species entered for assay [4] is Rattus norvegicus. Put plainly: Inhibition of rat recombinant MAPK at 10 uM by liquid scintillation counting in presence of [33gammaP]ATP. In short, it runs like this:
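Rat recombinant ERK42 MAP kinase expressed in E. coli; [γ33-P]ATP with MBP (0.5 mg/mL); staurosporine reference; liquid scintillation read-out; 10 µM compound.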

In assay [5] the target is Dual specificity mitogen-activated protein kinase kinase 1 (Oryctolagus cuniculus) (UniProt P29678). Description: Inhibition of rabbit recombinant MEK1 expressed in Escherichia coli at 10 uM by liquid scintillation counting in presence of [33gammaP]ATP. A digest of the protocol: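 Rabbit recombinant MEK1 from E. coli; ATP plus unactivated MAP kinase (0.01 mg/mL) as substrate; staurosporine reference; liquid scintillation detection; 10 µM.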

The species entered for the next assay is Bos taurus. Description: Inhibition of bovine thymus p56LCK at 10 uM by liquid scintillation counting in presence of [33gammaP]ATP. In short, it runs like this:
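p56lck from bovine thymus; [γ33-P]ATP with polyGT (0.5 mg/mL) substrate; staurosporine reference; liquid scintillation read-out; compounds tested at 10 µM.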

In assay [6] the target is Proto-oncogene tyrosine-protein kinase Src (Homo sapiens) (UniProt P12931). Put plainly: Inhibition of Src at 10 uM.
In assay [7] the target is D(2) dopamine receptor (Homo sapiens) (UniProt P14416). Description: Displacement of [3H]spiperone from human recombinant dopamine D2 receptor expressed in CHO cells at 10 uM. In kind it is cell-based. A digest of the protocol: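 Human recombinant D2 receptor expressed in CHO cells; [3H]spiperone ligand at 0.3 nM; (+)-buctaclamol as reference compound.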
(In general: Loss of bound radioactivity is the signal in a displacement assay; it reports binding, not function.)

In assay [8] the target is T1, Alpha-2A adrenergic receptor (Rattus norvegicus) (UniProt P22909).
T1 sequence (whole entry): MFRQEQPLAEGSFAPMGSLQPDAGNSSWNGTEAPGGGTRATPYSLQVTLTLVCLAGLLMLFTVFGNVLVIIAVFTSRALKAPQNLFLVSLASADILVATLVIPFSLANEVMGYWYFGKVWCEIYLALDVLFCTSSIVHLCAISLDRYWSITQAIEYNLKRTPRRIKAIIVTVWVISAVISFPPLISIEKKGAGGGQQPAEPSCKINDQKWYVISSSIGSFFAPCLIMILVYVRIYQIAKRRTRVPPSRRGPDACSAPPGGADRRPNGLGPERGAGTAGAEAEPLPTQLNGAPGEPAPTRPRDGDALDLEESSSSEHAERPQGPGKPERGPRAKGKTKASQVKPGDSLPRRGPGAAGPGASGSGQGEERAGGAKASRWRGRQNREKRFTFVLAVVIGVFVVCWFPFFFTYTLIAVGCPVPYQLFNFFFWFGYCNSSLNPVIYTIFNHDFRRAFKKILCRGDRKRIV
Description: Displacement of [3H]RX821002 from alpha2 adrenoceptor in rat cerebral cortex at 10 uM. Format: tissue-based. In short, it runs like this: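 Rat cerebral cortex source; [3H]RX 821002 ligand at 0.5 nM; yohimbine as reference compound; non-selective alpha-2 site.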

Assay [9] concerns the target D(3) dopamine receptor (Homo sapiens) (UniProt P35462). Put plainly: Displacement of [3H]spiperone from human recombinant dopamine D3 receptor expressed in CHO cells at 10 uM. In kind it is cell-based. A digest of the protocol:
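Human recombinant D3 receptor from CHO cells; [3H]spiperone 0.3 nM as ligand; (+)-buctaclamol reference compound.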

Assay [10] is filed under the species Rattus norvegicus. Description: Displacement of [3H]AMPA from AMPA receptor in rat cerebral cortex at 10 uM. In kind it is tissue-based.
Assay [11] deals with Glutamate NMDA receptor (Rattus norvegicus) (UniProt P35439+Q00959+Q00960+Q00961+Q62645+Q8VHN2+Q9R1M7). Description: Displacement of [3H]CGP39653 from NMDA receptor in rat cerebral cortex at 10 uM. Format: tissue-based.
Assay [12] can be described thus: Displacement of [3H]QNB from muscarinic receptor at 10 uM.
For assay [13], the species on record is Rattus norvegicus. Put plainly: Displacement of [3H]cystisine from alpha-BGTX insensitive nicotinic acetylcholine receptor in rat cerebral cortex at 10 uM. Format: tissue-based.
The species entered for assay [14] is Rattus norvegicus. Put plainly: Displacement of [3H]cystisine from alpha-BGTX sensitive nicotinic acetylcholine receptor in rat cerebral cortex. The conditions noted are these: concentration not given here. Format: tissue-based. Further details: concentration or dose not given beside the values.
For assay [15], the target named is Glycogen synthase kinase-3 beta (Mus musculus) (UniProt Q9WV60). Description: Inhibition of GSK-3-beta-mediated tau phosphorylation in mouse granule cerebellar neurons cells after 16 hrs by Western blot. A digest of the protocol: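 Cerebellar granule neurons from P6 mice, plated on poly-L-lysine and grown 48 h in serum-free neurobasal/B-27 with 12.5 mM KCl; compounds 0.5–25 µM; LiCl 10 mM positive control with excess myo-inositol; lysates blotted with PHF-1 and Tau-1, normalised to β-actin, densitometry; mean of three experiments, control = 100 r.u.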
On the technique in general: In western blotting, separated proteins are transferred to a membrane and probed.

Assay [16] addresses Tyrosine-protein kinase ABL1 (Mus musculus) (UniProt P00520). Put plainly: Inhibition of mouse recombinant Abl expressed in Escherichia coli at 10 uM by fluorescence polarization.
The test system of assay [17] is 5-HT (non-selective) serotonin receptor (Rattus norvegicus). Description: Inhibition of [3H]serotonine binding to non-selective 5-HT serotoninergic receptor in rat cerebral cortex at 10 uM.
The target in assay [18] is T2, Glycogen synthase kinase-3 beta (Homo sapiens, UniProt P49841). Description: Irreversible inhibition of GSK3-beta mediated phosphorylation measured after careful washes by liquid scintillation counting. In short, it runs like this:
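His-tagged recombinant GSK-3β immobilised on nickel agarose, incubated 20 min at 37 °C with inhibitor, 15 µM ATP, [γ-32P]ATP and GS-1 in Tris/MgCl2/EGTA/EDTA pH 7.5; gel pelleted, washed three times in Tris-MgCl2 buffer, then reassayed 15 min with fresh ATP/GS-1; P81 filter scintillation; activity relative to identically handled control.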

For assay [19], the target named is T2, Glycogen synthase kinase-3 beta. Put plainly: Noncompetitive inhibition of GSK3-beta by double-reciprocal plotting in presence of increasing ATP. A digest of the protocol:
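Lineweaver-Burk analysis with ATP varied 6.5–100 µM and inhibitor 1–2 µM, GS-1 fixed at 15 µM; 20 min [γ-32P] incorporation into GS-1, V as pmol phosphate/20 min.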

Assay [20] has the same target. Description: Noncompetitive inhibition of GSK3-beta by double-reciprocal plotting in presence of 15 uM ATP. A digest of the protocol:
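Double-reciprocal kinetics: GS-1 varied 6.5–100 µM with inhibitor 1–2 µM at fixed 15 µM ATP; [γ-32P] filter assay, V as pmol phosphate/20 min; each point mean of three experiments.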

The subject of assay [21] is N2a. Put plainly: Induction of neurite growth in mouse Neuro2a cells at 0.2 uM after 16 hrs by phase-contrast photography. Format: functional, cell-based. A digest of the protocol:
(§1)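 Neuro2A mouse neuroblastoma cells grown in DMEM with 10% heat-inactivated FCS, 2 mM glutamine and antibiotics; compounds added in serum-containing medium for 16 h; control received DMSO; neurite/cytoplasmic extensions scored by phase-contrast photography.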

For assay [22], the system named is N2a. Description: Induction of neurite growth in mouse Neuro2a cells at 2 uM after 16 hrs by phase-contrast photography. In kind it is functional, cell-based. A digest of the protocol: as §1

Broadly, the inhibition is the drop in the measured response relative to a control, in per cent.

The structures appear in SMILES notation. Active and inactive are the calls of the source. No cut-off for these calls is given here.

Chain of D(2) dopamine receptor (Homo sapiens) (P14416 whole entry): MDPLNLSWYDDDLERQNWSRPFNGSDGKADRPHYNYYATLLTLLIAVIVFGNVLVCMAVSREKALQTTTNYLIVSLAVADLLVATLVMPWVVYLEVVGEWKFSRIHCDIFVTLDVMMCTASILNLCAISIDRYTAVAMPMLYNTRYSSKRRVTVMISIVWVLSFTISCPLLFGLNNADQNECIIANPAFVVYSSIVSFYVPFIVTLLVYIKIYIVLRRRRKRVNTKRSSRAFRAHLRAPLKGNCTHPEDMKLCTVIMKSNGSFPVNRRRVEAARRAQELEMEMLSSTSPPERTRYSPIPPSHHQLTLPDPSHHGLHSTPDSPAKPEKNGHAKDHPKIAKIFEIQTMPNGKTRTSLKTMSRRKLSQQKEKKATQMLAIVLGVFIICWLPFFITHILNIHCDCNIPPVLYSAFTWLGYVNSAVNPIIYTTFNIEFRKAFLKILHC
Chain of Glycogen synthase kinase-3 beta (Mus musculus) (Q9WV60 whole entry, looked up): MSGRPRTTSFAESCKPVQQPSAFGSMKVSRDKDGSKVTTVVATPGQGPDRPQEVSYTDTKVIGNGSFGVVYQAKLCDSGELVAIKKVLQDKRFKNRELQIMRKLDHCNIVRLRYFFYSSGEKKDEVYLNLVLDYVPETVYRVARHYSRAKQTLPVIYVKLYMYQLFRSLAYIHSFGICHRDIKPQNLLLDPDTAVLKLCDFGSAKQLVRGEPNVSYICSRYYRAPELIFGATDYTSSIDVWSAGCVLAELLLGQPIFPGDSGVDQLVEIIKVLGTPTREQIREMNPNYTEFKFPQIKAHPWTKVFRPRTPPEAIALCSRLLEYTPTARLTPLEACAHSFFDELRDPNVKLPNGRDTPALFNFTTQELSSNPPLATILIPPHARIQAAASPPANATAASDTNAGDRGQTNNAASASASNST
Chain of D(3) dopamine receptor (Homo sapiens) (P35462 whole entry): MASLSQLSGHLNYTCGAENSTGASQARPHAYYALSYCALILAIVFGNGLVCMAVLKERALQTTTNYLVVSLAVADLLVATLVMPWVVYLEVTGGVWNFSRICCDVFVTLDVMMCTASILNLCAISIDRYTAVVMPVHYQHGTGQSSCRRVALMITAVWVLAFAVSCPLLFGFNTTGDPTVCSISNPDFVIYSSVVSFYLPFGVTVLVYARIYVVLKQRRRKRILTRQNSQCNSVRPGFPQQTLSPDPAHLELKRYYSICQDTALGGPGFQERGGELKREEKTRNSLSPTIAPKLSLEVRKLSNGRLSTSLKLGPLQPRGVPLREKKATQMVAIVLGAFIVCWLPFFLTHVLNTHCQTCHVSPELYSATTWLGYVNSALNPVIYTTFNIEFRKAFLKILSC
Chain of Insulin receptor (Homo sapiens) (P06213 28-758 limits assumed): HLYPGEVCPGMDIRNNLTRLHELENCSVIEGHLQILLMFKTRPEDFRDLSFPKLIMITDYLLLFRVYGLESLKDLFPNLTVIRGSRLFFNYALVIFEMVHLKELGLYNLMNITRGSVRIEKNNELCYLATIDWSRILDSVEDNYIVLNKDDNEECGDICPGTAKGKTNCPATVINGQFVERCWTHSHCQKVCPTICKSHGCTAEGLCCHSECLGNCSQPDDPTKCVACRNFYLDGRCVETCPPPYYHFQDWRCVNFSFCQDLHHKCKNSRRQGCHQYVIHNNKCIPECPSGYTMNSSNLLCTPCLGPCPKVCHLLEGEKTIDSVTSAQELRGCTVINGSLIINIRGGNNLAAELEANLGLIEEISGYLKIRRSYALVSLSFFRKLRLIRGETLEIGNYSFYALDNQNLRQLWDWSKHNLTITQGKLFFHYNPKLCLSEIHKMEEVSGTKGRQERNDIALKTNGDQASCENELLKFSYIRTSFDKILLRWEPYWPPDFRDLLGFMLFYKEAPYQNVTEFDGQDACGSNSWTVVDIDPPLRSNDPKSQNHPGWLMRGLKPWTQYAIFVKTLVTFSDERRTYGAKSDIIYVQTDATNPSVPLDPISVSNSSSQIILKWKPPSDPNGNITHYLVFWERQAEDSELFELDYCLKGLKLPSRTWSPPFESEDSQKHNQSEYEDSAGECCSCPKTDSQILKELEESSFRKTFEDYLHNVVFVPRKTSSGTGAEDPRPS
Chain of Insulin receptor (Homo sapiens) (P06213 763-1382 limits assumed): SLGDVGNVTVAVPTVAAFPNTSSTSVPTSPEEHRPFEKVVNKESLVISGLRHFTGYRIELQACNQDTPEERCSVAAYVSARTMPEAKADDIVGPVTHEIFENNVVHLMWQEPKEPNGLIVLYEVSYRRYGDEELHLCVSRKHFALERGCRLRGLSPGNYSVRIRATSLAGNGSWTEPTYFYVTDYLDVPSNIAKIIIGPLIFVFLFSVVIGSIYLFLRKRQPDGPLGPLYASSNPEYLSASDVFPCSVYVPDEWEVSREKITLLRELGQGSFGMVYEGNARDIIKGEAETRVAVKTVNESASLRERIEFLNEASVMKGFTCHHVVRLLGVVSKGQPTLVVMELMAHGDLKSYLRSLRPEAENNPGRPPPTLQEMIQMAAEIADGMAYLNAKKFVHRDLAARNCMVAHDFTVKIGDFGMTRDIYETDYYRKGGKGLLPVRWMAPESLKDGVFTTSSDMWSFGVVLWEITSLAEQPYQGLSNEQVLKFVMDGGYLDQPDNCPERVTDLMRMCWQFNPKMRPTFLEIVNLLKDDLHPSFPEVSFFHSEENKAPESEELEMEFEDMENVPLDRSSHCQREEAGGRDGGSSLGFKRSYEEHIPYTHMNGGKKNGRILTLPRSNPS
Chain of Dual specificity mitogen-activated protein kinase kinase 1 (Oryctolagus cuniculus) (P29678 whole entry): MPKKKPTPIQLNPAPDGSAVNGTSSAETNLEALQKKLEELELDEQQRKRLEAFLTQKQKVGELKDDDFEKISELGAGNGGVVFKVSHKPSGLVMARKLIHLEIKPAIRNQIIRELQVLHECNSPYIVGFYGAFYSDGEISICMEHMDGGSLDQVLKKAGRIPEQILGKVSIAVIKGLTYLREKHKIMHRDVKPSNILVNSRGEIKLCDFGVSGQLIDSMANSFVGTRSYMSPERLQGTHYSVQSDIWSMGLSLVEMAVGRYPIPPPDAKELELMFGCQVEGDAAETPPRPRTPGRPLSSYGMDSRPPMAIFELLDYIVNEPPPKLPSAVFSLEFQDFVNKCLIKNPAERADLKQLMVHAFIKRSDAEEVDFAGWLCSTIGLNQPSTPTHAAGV
T2 sequence (P49841 whole entry, looked up): as the sequence (Q9WV60 whole entry, looked up) above, with P390T, A392T, T400A, A402T counted along it
Chain of Proto-oncogene tyrosine-protein kinase Src (Homo sapiens) (P12931 2-536 limits assumed): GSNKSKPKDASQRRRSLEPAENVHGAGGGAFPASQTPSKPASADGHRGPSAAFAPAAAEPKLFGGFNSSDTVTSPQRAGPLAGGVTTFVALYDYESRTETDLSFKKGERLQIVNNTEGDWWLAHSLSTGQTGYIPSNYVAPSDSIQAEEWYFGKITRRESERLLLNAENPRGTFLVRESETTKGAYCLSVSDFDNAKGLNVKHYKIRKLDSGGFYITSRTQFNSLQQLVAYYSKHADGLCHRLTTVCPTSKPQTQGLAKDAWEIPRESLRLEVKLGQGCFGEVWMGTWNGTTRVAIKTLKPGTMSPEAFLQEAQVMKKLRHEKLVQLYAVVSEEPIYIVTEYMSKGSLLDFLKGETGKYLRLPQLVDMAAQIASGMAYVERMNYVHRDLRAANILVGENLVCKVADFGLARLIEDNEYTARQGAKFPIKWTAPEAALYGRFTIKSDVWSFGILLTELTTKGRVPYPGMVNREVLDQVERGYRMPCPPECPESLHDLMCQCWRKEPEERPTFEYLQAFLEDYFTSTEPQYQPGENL
Chain of Tyrosine-protein kinase ABL1 (Mus musculus) (P00520 whole entry): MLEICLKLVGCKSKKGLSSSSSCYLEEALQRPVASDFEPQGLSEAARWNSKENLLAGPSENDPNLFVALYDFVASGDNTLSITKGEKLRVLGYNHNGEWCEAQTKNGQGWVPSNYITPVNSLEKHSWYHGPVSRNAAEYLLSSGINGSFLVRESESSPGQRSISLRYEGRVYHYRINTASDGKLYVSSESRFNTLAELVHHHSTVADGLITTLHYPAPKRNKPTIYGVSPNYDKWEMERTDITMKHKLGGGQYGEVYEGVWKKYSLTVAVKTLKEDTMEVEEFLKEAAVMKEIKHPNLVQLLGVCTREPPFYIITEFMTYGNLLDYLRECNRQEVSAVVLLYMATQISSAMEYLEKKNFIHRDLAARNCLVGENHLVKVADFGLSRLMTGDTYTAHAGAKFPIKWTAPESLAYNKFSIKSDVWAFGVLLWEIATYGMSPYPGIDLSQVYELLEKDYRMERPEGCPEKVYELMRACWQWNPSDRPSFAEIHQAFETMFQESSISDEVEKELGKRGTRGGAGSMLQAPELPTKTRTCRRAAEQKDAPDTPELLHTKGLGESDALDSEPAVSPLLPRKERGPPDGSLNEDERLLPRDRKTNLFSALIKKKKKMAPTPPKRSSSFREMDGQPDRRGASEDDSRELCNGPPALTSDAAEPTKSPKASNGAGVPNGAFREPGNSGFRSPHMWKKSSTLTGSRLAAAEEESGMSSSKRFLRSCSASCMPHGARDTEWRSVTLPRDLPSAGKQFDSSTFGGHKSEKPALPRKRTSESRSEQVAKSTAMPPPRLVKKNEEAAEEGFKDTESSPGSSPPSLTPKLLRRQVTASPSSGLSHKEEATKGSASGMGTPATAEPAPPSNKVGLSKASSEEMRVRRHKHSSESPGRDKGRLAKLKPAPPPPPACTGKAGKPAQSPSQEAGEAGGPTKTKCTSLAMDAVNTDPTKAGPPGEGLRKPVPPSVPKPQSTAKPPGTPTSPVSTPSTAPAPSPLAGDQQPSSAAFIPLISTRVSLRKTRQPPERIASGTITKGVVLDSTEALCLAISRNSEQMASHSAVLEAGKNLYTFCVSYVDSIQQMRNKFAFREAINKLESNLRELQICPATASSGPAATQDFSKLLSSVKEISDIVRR

Take `O=C(CCl)c1ccc(Br)s1`: the inhibition in the assay filed under Rattus norvegicus [1] is 16%; in assay [2], under 10%; in assay [3], under 10%; in the assay filed under Rattus norvegicus [4], under 10%; in assay [5], under 10%; in the assay listed under Bos taurus it was under 10%. Besides, the inhibition is 19% in assay [6]; under 10% in assay [7]; under 10% in [8]; under 10% in assay [9]; under 10% in the assay filed under Rattus norvegicus [10]; under 10% in assay [11]. For the same molecule, the inhibition (in assay [12]; in the assay filed under Rattus norvegicus [13]; in the assay filed under Rattus norvegicus [14]; in [16]; in assay [17]) was under 10% each time. Also, in [15], the outcome was Active.
For `O=C(CCl)c1cc(Br)c(Br)s1`, the inhibition (in the assay filed under Rattus norvegicus [1]; in assay [2]; in assay [3]; in the assay listed under Rattus norvegicus [4]; in assay [5]; in the assay listed under Bos taurus) was under 10% each time. The inhibition in assay [6] was 69%; in assay [7], under 10%; in assay [8] it was under 10%; in assay [9], under 10%; in the assay filed under Rattus norvegicus [10], under 10%; in assay [11] it was under 10%. Further, the inhibition (in assay [12]; in the assay listed under Rattus norvegicus [13]; in the assay filed under Rattus norvegicus [14]; in assay [16]; in [17]) was under 10% in each case. Further, the result in [18] was Active.
Take `O=C(CCl)c1ccc(Cl)s1`: the inhibition (in the assay filed under Rattus norvegicus [1]; in assay [2]; in [3]; in the assay filed under Rattus norvegicus [4]; in [5]; in the assay listed under Bos taurus) was under 10% throughout. Moreover, the inhibition was under 10% in assay [6]; under 10% in assay [7]; under 10% in assay [8]; under 10% in assay [9]; 17% in the assay listed under Rattus norvegicus [10]; under 10% in assay [11]. Besides, the inhibition (in [12]; in the assay filed under Rattus norvegicus [13]; in the assay listed under Rattus norvegicus [14]; in assay [16]; in [17]) was under 10% in each case. Further, the result in assay [15] was Active.
In the case of `O=C(CCl)c1csc(C(=O)CCl)c1`, the inhibition entry in assay [19] and in assay [20] was “Active” each time. Moreover, the inhibition in the assay listed under Rattus norvegicus [1] was 21%; in assay [2] it was 16%; in assay [3], 12%; in the assay listed under Rattus norvegicus [4], under 10%; in assay [5] it was under 10%; in the assay listed under Bos taurus, 49%. In addition, the inhibition was 94% in [6]; under 10% in [7]; 10% in assay [8]; under 10% in assay [9]; 25% in the assay listed under Rattus norvegicus [10]; under 10% in assay [11]. Besides, the inhibition (in [12]; in the assay filed under Rattus norvegicus [13]; in the assay filed under Rattus norvegicus [14]; in assay [16]; in assay [17]) was under 10% throughout. Moreover, the result (in [15]; in the assay on N2a [21]) was Active.
Take `O=C(CCl)c1c(Br)sc(Cl)c1Cl`: the inhibition entry in assay [19] and in [20] was “Active” throughout. In addition, the inhibition in the assay listed under Rattus norvegicus [1] is under 10%; in assay [2], under 10%; in assay [3], under 10%; in the assay filed under Rattus norvegicus [4], under 10%; in assay [5], under 10%; in the assay filed under Bos taurus, 33%. Besides, the inhibition in assay [6] is 26%; in [7], 31%; in [8], under 10%; in assay [9], under 10%; in the assay filed under Rattus norvegicus [10] it was under 10%; in assay [11], 13%. Besides, the inhibition (in [12]; in the assay filed under Rattus norvegicus [13]; in the assay listed under Rattus norvegicus [14]; in assay [16]; in assay [17]) was under 10% each time. Also, the outcome (in assay [18]; in assay [15]; with N2a [22]) was Active.
Take `O=C(CCl)c1cscc1Cl`: the inhibition in the assay listed under Rattus norvegicus [1] is under 10%; in assay [2], under 10%; in [3], under 10%; in the assay filed under Rattus norvegicus [4], under 10%; in assay [5], under 10%; in the assay listed under Bos taurus, 31%. For the same molecule, the inhibition was 24% in [6]; 13% in assay [7]; under 10% in assay [8]; under 10% in assay [9]; under 10% in the assay filed under Rattus norvegicus [10]; 16% in assay [11]. Also, the inhibition (in [12]; in the assay filed under Rattus norvegicus [13]; in the assay filed under Rattus norvegicus [14]; in assay [16]; in assay [17]) was under 10% in each case. Besides, the result in assay [15] was Active.
